Experimental data as given in ChEMBL document CHEMBL1124334, “Hypolipidemic 2-[4-(1,1-dimethylethyl)phenyl]-4H-3,1-benzoxazin-4-ones. Structure-activity relationships of a novel series of high-density lipoprotein elevators” (1989).

Experiments:
Type in all cases: functional
Rattus norvegicus [1] = species on record: Rattus norvegicus; experiment: Change in plasma triglycerides in normocholesterolemic rats at 0.2 % composition of dose with diet given in a period of 3 days.
In short: (§1)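 Young male Wistar rats (120–150 g) fed basal powdered rodent diet ad libitum, with compound mixed into the diet at 0.2% w/w for 3 or 7 days. Plasma triglyceride and total cholesterol were then measured by standard enzymatic methods. Results are % change relative to controls.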

Rattus norvegicus [2] = experiment: Percent change in plasma total cholesterol in cholesterol-fed rats at 200 mg/kg dose given in a period of 3 days
In short: (§2)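 Young male Wistar rats (120–150 g), groups of eight, fed ad libitum rodent diet with 0.5% w/w cholesterol and 0.25% cholic acid for 10 days. Compound suspended in 0.5% w/w tragacanth mucilage and given daily by stomach tube over the final 3 days; controls got vehicle. After overnight starvation, rats were killed 3 h post final dose and cardiac blood taken into heparin.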

Rattus norvegicus [3] = species on record: Rattus norvegicus; experiment: Change in plasma total cholesterol in normocholesterolemic rats at 0.2 % composition of dose with diet given in a period of 3 days.; in short: as §1
Rattus norvegicus [4] = experiment: Percent change in plasma triglycerides in cholesterol-fed rats at 200 mg/kg dose given in a period of 3 days; in short: as §2
Rattus norvegicus [5] = experiment: Percent change in plasma HDL cholesterol in cholesterol-fed rats at 200 mg/kg dose given in a period of 3 days; in short: as §2
Rattus norvegicus [6] = experiment: Ratio of plasma HDL cholesterol/total cholesterol at 200 g/kg for 3 days; conditions: in the assay text read “200 mg/kg” for “200 g/kg”; in short: as §2

Structure (SMILES)	Change (Rattus norvegicus [1]) [%]	Change (Rattus norvegicus [2]) [%]	Change (Rattus norvegicus [3]) [%]	Change (Rattus norvegicus [4]) [%]	Change (Rattus norvegicus [5]) [%]	Change in HDL/total cholesterol ratio (Rattus norvegicus [6])	Ratio (Rattus norvegicus [6])
CC(C)(C)c1ccc(C(=O)Nc2ccc(Br)cc2C(N)=O)cc1	29	-8	4	-11	-1	4	
CC(C)(C)c1ccc(-c2nc3ccc(C(C)(C)C)cc3c(=O)o2)cc1	-17	63	-15	52	30	-17	
Cc1ccc2nc(-c3ccc(C(C)(C)C)cc3)n(C)c(=O)c2c1	-3	2	2	8	6	-5	
CC(C)(C)c1ccc(-c2nc3ccc(C(F)(F)F)cc3c(=O)o2)cc1	-45	-18	-40	-6	-8	11	
CN(C(=O)c1ccc(C(C)(C)C)cc1)c1ccc(Br)cc1C(=O)O	10	-22	-10	-13	33	59	
CC(C)(C)c1ccc(C(=O)Nc2ccc(Br)cc2C(=O)O)cc1	-20	-29	-56	-26	24	70	
CC(C)(C)c1ccc(-c2nc3ccc(-c4ccccc4)cc3c(=O)o2)cc1	1	-8	0	0	60	74	
COC(=O)c1cc(Br)ccc1NC(=O)c1ccc(C(C)(C)C)cc1	-7	-49	-34	-22	-7	70	
CCCCc1ccc2nc(-c3ccc(C(C)(C)C)cc3)oc(=O)c2c1	-32	-4	-3	22	65	69	
COc1ccc2nc(-c3ccc(C(C)(C)C)cc3)oc(=O)c2c1	-52	-28	-48	-26	21		52
CN(C)c1ccc2nc(-c3ccc(C(C)(C)C)cc3)oc(=O)c2c1	-12	-4	10	16	26	22	
Cc1ccc2nc(-c3ccc(C(C)(C)C)cc3)nc(O)c2c1	28	-17	1	-18	24	25	
CC(C)(C)c1ccc(-c2nc3ccc(NS(C)(=O)=O)cc3c(=O)o2)cc1	-8	-16	-3	6	22	27	
CNc1nc(-c2ccc(C(C)(C)C)cc2)nc2ccc(C)cc12		27		79	10	-12	
COC(=O)c1ccc2nc(-c3ccc(C(C)(C)C)cc3)oc(=O)c2c1	-13	29	-2	0	18	-4	
COC(=O)c1cc(C)ccc1NC(=O)c1ccc(C(C)(C)C)cc1	-8	-20	-4	68	25	46	
Cc1ccc2nc(Cc3ccc(C(C)(C)C)cc3)oc(=O)c2c1		1		27	-19	-27	
